Measurements published in ChEMBL document CHEMBL4257575, “Discovery of Novel Flavonoid Dimers To Reverse Multidrug Resistance Protein 1 (MRP1, ABCC1) Mediated Drug Resistance in Cancers Using a High Throughput Platform with "Click Chemistry"” (J Med Chem, 2018).

target: Multidrug resistance-associated protein 1 (Homo sapiens, UniProt P33527); assay: Inhibition of MRP1 in human 2008/MRP1 cells assessed as potentiation of doxorubicin-induced cytotoxicity by measuring cell survival at 2 uM after 5 days by MTS assay relative to control; assay type: cell-based; details: 120 h
Sequence (P33527 whole entry): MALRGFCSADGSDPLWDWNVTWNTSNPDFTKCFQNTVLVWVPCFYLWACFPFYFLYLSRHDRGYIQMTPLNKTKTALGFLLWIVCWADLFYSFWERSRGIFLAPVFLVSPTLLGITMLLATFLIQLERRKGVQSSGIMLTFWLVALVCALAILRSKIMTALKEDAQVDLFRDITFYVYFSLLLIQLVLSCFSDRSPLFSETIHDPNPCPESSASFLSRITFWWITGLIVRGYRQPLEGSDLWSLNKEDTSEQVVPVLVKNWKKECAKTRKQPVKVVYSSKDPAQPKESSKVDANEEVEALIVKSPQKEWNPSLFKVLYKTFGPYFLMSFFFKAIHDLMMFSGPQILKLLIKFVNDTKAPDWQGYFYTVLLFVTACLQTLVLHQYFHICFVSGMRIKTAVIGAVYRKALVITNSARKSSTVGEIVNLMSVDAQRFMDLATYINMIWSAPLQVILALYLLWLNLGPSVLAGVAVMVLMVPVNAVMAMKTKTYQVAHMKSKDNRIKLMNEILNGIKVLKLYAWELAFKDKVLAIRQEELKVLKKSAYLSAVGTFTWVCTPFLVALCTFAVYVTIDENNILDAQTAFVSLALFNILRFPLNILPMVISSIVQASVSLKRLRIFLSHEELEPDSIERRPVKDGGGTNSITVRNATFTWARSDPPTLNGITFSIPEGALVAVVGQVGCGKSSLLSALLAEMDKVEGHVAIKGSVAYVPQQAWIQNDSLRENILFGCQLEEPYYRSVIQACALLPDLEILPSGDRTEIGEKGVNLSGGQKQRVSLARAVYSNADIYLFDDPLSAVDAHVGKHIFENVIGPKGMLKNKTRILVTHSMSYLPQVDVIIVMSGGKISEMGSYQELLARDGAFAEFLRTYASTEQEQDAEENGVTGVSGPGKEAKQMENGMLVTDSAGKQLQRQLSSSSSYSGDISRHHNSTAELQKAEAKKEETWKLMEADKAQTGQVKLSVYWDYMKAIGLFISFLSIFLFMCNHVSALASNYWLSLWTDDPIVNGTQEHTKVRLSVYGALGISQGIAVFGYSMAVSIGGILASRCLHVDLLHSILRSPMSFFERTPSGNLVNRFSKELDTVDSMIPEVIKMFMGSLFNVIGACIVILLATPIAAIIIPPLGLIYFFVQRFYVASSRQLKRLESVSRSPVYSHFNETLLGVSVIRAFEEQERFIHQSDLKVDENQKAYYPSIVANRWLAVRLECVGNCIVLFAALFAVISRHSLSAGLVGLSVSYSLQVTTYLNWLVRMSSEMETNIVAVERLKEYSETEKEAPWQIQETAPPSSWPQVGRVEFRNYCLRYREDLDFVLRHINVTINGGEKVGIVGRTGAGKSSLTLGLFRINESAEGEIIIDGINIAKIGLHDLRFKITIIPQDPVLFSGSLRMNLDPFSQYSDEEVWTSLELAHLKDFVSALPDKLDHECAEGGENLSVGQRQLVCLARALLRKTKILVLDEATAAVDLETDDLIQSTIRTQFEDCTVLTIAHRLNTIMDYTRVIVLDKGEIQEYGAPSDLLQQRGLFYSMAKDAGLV
Method in brief: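 2008/MRP1 cells (retroviral human MRP1 transfectant; RPMI 1640, 10% FBS) at 4,000 per well, with 100 nM doxorubicin plus crude, unpurified click products in DMSO: 2 µM in the primary screen, 1 µM in the secondary. Incubated 5 days at 37 °C. MTS/PMS added for 2 h at 37 °C, absorbance read at 490 nm. % survival is relative to wells without DOX or product. Run in triplicate, at least three experiments.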

Row | SMILES | Survival [%]
1 | COc1cccc(COc2c(-c3ccc(OCCOCCn4cc(CCCCOc5ccc(/C=C/C(=O)c6ccc(F)cc6O)cc5)nn4)cc3)oc3ccccc3c2=O)c1 | 75
2 | O=c1cc(-c2ccc(OCCOCCn3cc(CN4CCN(Cc5cn(CCOCCOc6ccc(-c7cc(=O)c8cc(F)ccc8o7)cc6)nn5)CC4)nn3)cc2)oc2ccc(F)cc12 | 86
3 | O=c1[nH]c(-c2ccc(OCCCc3cn(CCOCCOCCOc4ccc(-c5cc(=O)c6cc(F)ccc6o5)cc4)nn3)cc2)nc2ccccc12 | 51
4 | O=Cc1ccc(OCCCCc2cn(CCOCCOCCOc3ccc4c(=O)cc(-c5ccccc5)oc4c3)nn2)cc1 | 81
5 | C#CCN(C)CCN(C)CC#C | 87
6 | O=c1cc(-c2ccc(OCCOCCn3cc(-c4cccc(-c5cn(CCOCCOc6ccc(-c7cc(=O)c8ccccc8o7)cc6)nn5)c4)nn3)cc2)oc2ccccc12 | 79
7 | Cc1ccc(O)c(C(=O)/C=C/c2ccc(OCCCCc3cn(CCOCCOc4ccc(-c5cc(=O)c6ccccc6o5)cc4)nn3)cc2)c1 | 60
8 | Cc1ccc2oc(-c3ccc(OCCOCCOCCn4cc(CN(C)CCN(C)Cc5cn(CCOCCOCCOc6ccc(-c7cc(=O)c8cc(C)ccc8o7)cc6)nn5)nn4)cc3)cc(=O)c2c1 | 76
9 | O=c1cc(-c2ccc(OCCOCCOCCn3cc(CN4CCN(Cc5cn(CCOCCOCCOc6ccc(-c7cc(=O)c8cc(F)ccc8o7)cc6)nn5)CC4)nn3)cc2)oc2ccc(F)cc12 | 85
10 | COCOc1cc(OCc2ccccc2)c2c(=O)cc(-c3ccc(OCCCc4cn(CCOc5cccc6c(=O)cc(-c7ccccc7)oc56)nn4)cc3)oc2c1 | 81
11 | O=c1cc(-c2ccccc2)oc2cc(OCCCCc3cn(CCOCCOc4ccc5c(=O)cc(-c6ccccc6)oc5c4)nn3)ccc12 | 53
12 | Cc1ccc(C(=O)/C=C/c2ccc(OCCCCc3cn(CCOCCOc4ccc(-c5cc(=O)c6cc(F)ccc6o5)cc4)nn3)cc2)c(O)c1 | 71
13 | O=c1[nH]c(-c2ccc(OCCCc3cn(CCOCCOCCOc4ccc5c(=O)cc(-c6ccccc6)oc5c4)nn3)cc2)nc2ccccc12 | 60
14 | COCOc1cc(OCc2ccccc2)c2c(=O)cc(-c3ccc(OCCCc4cn(CCOCCOc5ccc6c(=O)cc(-c7ccccc7)oc6c5)nn4)cc3)oc2c1 | 54
15 | O=c1cc(-c2ccc(OCCCc3cn(CCOc4cccc5c(=O)cc(-c6ccccc6)oc45)nn3)cc2)oc2cc(F)ccc12 | 77
16 | O=c1cc(-c2ccccc2)oc2cc(OCCN(Cc3ccccc3)Cc3cn(CCOCCOc4cccc(-c5oc6ccccc6c(=O)c5OCc5ccccc5)c4)nn3)ccc12 | 73
17 | CN(CCN(C)Cc1cn(CCOCCOCCOc2ccc3c(=O)cc(-c4ccccc4)oc3c2)nn1)Cc1cn(CCOCCOCCOc2ccc3c(=O)cc(-c4ccccc4)oc3c2)nn1 | 88
18 | COc1cccc(COc2c(-c3ccc(OCCOCCn4cc(CCCCOc5ccc(/C=C/C(=O)c6ccc(C)cc6O)cc5)nn4)cc3)oc3ccccc3c2=O)c1 | 78
19 | C#Cc1cccc(C#C)c1 | 84
20 | O=c1cc(-c2ccccc2)oc2cc(OCCn3cc(-c4cccc(-c5cn(CCOc6ccc7occ(-c8ccccc8)c(=O)c7c6)nn5)c4)nn3)ccc12 | 90
21 | C#CCCCOc1ccc(-c2cc(=O)c3ccccc3o2)cc1 | 74

Row | SMILES | Survival [%]
22 | O=Cc1ccc(OCCCCc2cn(CCOCCOc3ccc(-c4oc5ccccc5c(=O)c4OCc4ccccc4)cc3)nn2)cc1 | 59
23 | O=c1cc(-c2ccccc2)oc2cc(OCCCCc3cn(CCOCCOc4cccc(-c5oc6ccccc6c(=O)c5OCc5ccccc5)c4)nn3)ccc12 | 62
24 | Cc1ccc2oc(-c3ccc(OCCCCc4cn(CCOCCOc5ccc(-c6oc7ccccc7c(=O)c6OCc6ccccc6)cc5)nn4)cc3)cc(=O)c2c1 | 73
25 | Cc1ccc2oc(-c3ccc(OCCOCCOCCn4cc(CN5CCN(Cc6cn(CCOCCOCCOc7ccc(-c8cc(=O)c9cc(C)ccc9o8)cc7)nn6)CC5)nn4)cc3)cc(=O)c2c1 | 103
26 | Cc1ccc(C(=O)/C=C/c2ccc(OCCCCc3cn(CCOCCOCCOc4ccc(-c5cc(=O)c6cc(F)ccc6o5)cc4)nn3)cc2)c(O)c1 | 51
27 | COc1cccc(COc2c(-c3ccc(OCCOCCn4cc(CCCOc5ccc(-c6cc(=O)c7ccccc7o6)cc5)nn4)cc3)oc3ccccc3c2=O)c1 | 68
28 | [N-]=[N+]=NCCOCCOc1ccc(-c2cc(=O)c3ccccc3o2)cc1 | 78
29 | C#CCCCOc1ccc2c(=O)cc(-c3ccccc3)oc2c1 | 85
30 | O=C(/C=C/c1ccc(OCCCCc2cn(CCOCCOc3cccc(-c4oc5ccccc5c(=O)c4OCc4ccccc4)c3)nn2)cc1)c1ccc(F)cc1O | 68
31 | C#CCCCOc1ccc(-c2nc3ccccc3c(=O)[nH]2)cc1 | 86
32 | O=c1cc(-c2ccccc2)oc2cc(OCCOCCOCCn3cc(-c4ccc(-c5cn(CCOCCOCCOc6ccc7c(=O)cc(-c8ccccc8)oc7c6)nn5)cc4)nn3)ccc12 | 88
33 | O=c1cc(-c2ccc(OCCOCCOCCn3cc(-c4cccc(-c5cn(CCOCCOCCOc6ccc(-c7cc(=O)c8cc(F)ccc8o7)cc6)nn5)c4)nn3)cc2)oc2ccc(F)cc12 | 72
34 | O=C(/C=C/c1ccc(OCCCCc2cn(CCOc3cccc4c(=O)cc(-c5ccccc5)oc34)nn2)cc1)c1ccccc1O | 85
35 | CN(CCN(C)Cc1cn(CCOCCOc2cccc(-c3oc4ccccc4c(=O)c3OCc3ccccc3)c2)nn1)Cc1cn(CCOCCOc2cccc(-c3oc4ccccc4c(=O)c3OCc3ccccc3)c2)nn1 | 83
36 | O=c1[nH]c(-c2ccc(OCCCc3cn(CCOCCOc4ccc(-c5cc(=O)c6cc(F)ccc6o5)cc4)nn3)cc2)nc2ccccc12 | 76
37 | CCc1ccc(O)c(C(=O)/C=C/c2ccc(OCCCCc3cn(CCOCCOc4ccc(-c5oc6ccccc6c(=O)c5OCc5cccc(OC)c5)cc4)nn3)cc2)c1 | 76
38 | COc1cccc(COc2c(-c3ccc(OCCOCCn4cc(CCCCOc5ccc(/C=C/C(=O)c6ccccc6O)cc5)nn4)cc3)oc3ccccc3c2=O)c1 | 74
39 | [N-]=[N+]=NCCOCCOc1ccc(-c2oc3ccccc3c(=O)c2OCc2ccccc2)cc1 | 72
40 | O=c1cc(-c2ccc(OCCCc3cn(CCOc4cccc5c(=O)cc(-c6ccccc6)oc45)nn3)cc2)oc2ccc(F)cc12 | 89
41 | O=c1cc(-c2ccccc2)oc2cc(OCCCc3cn(CCOCCOCCOc4ccc(-c5oc6ccccc6c(=O)c5OCc5ccccc5)cc4)nn3)ccc12 | 63
42 | C#CCCCCOc1ccc(/C=C/C(=O)c2ccc(C)cc2O)cc1 | 100

Row | SMILES | Survival [%]
43 | C#CCCCOc1ccc(-c2cc(=O)c3c(OCc4ccccc4)cc(OCOC)cc3o2)cc1 | 67
44 | COc1cccc(COc2c(-c3ccc(OCCOCCn4cc(CCCOc5ccc(-c6nc7ccccc7c(=O)[nH]6)cc5)nn4)cc3)oc3ccccc3c2=O)c1 | 67
45 | O=c1cc(-c2ccccc2)oc2cc(OCCCCc3cn(CCOCCOc4ccc(-c5oc6ccccc6c(=O)c5OCc5ccccc5)cc4)nn3)ccc12 | 79
46 | O=c1c(OCc2ccccc2)c(-c2ccc(OCCOCCn3cc(CN(Cc4cn(CCOCCOc5ccc(-c6oc7ccccc7c(=O)c6OCc6ccccc6)cc5)nn4)Cc4cn(CCOCCOc5ccc(-c6oc7ccccc7c(=O)c6OCc6ccccc6)cc5)nn4)nn3)cc2)oc2ccccc12 | 77
47 | Cc1ccc2oc(-c3ccc(OCCCCc4cn(CCOc5cccc6c(=O)cc(-c7ccccc7)oc56)nn4)cc3)cc(=O)c2c1 | 75
48 | Cc1ccc(O)c(C(=O)/C=C/c2ccc(OCCCCc3cn(CCOCCOc4ccc5c(=O)cc(-c6ccccc6)oc5c4)nn3)cc2)c1 | 73
49 | Cc1ccc2oc(-c3ccc(OCCOCCOCCn4cc(CCCOc5ccc(-c6cc(=O)c7cc(F)ccc7o6)cc5)nn4)cc3)cc(=O)c2c1 | 82
50 | Cc1ccc2oc(-c3ccc(OCCOCCOCCn4cc(CCCOc5ccc6c(=O)cc(-c7ccccc7)oc6c5)nn4)cc3)cc(=O)c2c1 | 55
51 | O=c1c(OCc2ccccc2)c(-c2ccc(OCCOCCn3cc(-c4cccc(-c5cn(CCOCCOc6ccc(-c7oc8ccccc8c(=O)c7OCc7ccccc7)cc6)nn5)c4)nn3)cc2)oc2ccccc12 | 87
52 | O=c1cc(-c2ccc(OCCOCCn3cc(CNc4ccccc4)nn3)cc2)oc2ccccc12 | 90
53 | O=c1cc(-c2ccccc2)oc2cc(OCCn3cc(-c4ccc(-c5cn(CCOc6ccc7occ(-c8ccccc8)c(=O)c7c6)nn5)cc4)nn3)ccc12 | 87
54 | O=Cc1ccc(OCCCCc2cn(CCOCCOCCOc3ccc(-c4cc(=O)c5cc(F)ccc5o4)cc3)nn2)cc1 | 74
55 | O=c1cc(-c2ccc(OCCOCCn3cc(-c4ccc(-c5cn(CCOCCOc6ccc(-c7cc(=O)c8cc(F)ccc8o7)cc6)nn5)cc4)nn3)cc2)oc2ccc(F)cc12 | 77
56 | Cc1ccc2oc(-c3ccc(OCCOCCOCCn4cc(CN(CCOc5ccc6c(=O)cc(-c7ccccc7)oc6c5)Cc5ccccc5)nn4)cc3)cc(=O)c2c1 | 53
57 | O=c1cc(-c2ccccc2)oc2cc(OCCn3cc(CN(Cc4cn(CCOc5ccc6occ(-c7ccccc7)c(=O)c6c5)nn4)Cc4cn(CCOc5ccc6occ(-c7ccccc7)c(=O)c6c5)nn4)nn3)ccc12 | 87
58 | O=c1c(OCc2ccccc2)c(-c2cccc(OCCOCCn3cc(-c4cccc(-c5cn(CCOCCOc6cccc(-c7oc8ccccc8c(=O)c7OCc7ccccc7)c6)nn5)c4)nn3)c2)oc2ccccc12 | 89
59 | C#CCCCOc1ccc(-c2cc(=O)c3cc(F)ccc3o2)cc1 | 81
60 | O=c1cc(-c2ccc(OCCOCCOCCn3cc(-c4cccc(-c5cn(CCOCCOCCOc6ccc(-c7cc(=O)c8ccccc8o7)cc6)nn5)c4)nn3)cc2)oc2ccccc12 | 85
61 | Cc1ccc(O)c(C(=O)/C=C/c2ccc(OCCCCc3cn(CCOCCOCCOc4ccc5c(=O)cc(-c6ccccc6)oc5c4)nn3)cc2)c1 | 84
62 | O=c1cc(-c2ccc(OCCOCCOCCn3cc(CCCOc4ccc5c(=O)cc(-c6ccccc6)oc5c4)nn3)cc2)oc2ccccc12 | 54
63 | Cc1ccc2oc(-c3ccc(OCCCCc4cn(CCOCCOCCOc5ccc(-c6oc7ccccc7c(=O)c6OCc6ccccc6)cc5)nn4)cc3)cc(=O)c2c1 | 59
